Assay results published in ChEMBL document CHEMBL1909509, “Mepyramine-JNJ7777120-hybrid compounds show high affinity to hH(1)R, but low affinity to hH(4)R” (Bioorg Med Chem Lett, 2011).
The source made the active and inactive calls. The rule behind the calls is not given here.

Key:
[1] = target: T1, Histamine H4 receptor (Homo sapiens, UniProt Q9H3N8); test: Inverse agonist activity at human H4R expressed in Sf9 cells co-expressing RGS19, Galphai2 and Gbeta1gamma2 assessed as […] of [35S]GTPgammaS binding; assay type: functional
[2] = target: T1, Histamine H4 receptor; test: Inverse agonist activity at human H4R expressed in Sf9 cells co-expressing RGS19, Galphai2 and Gbeta1gamma2 assessed as […] of [35S]GTPgammaS binding relative to histamine; assay type: functional
[3] = target: Histamine H1 receptor (Homo sapiens, UniProt P35367); test: biochemical; assay type: cell-based, Sf9
[4] = target: T1, Histamine H4 receptor; test: Displacement of [3H]histamine from human H4R expressed in Sf9 cells co-expressing RGS19, Galphai2 and Gbeta1gamma2 after 60 mins by liquid scintillation counting
[5] = target: Histamine H1 receptor (Cavia porcellus) (UniProt P31389); test: Partial agonist activity at H1R in guinea pig ileum assessed as inhibition of histamine-induced muscle contraction after 15 mins; assay type: functional, tissue-based
Summary of the method: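 Isolated guinea-pig ileum, contraction induced by histamine; test ligand incubated 15 min before the histamine response.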

[6] = target: Histamine H1 receptor (Cavia porcellus, UniProt P31389); test: Antagonist activity at H1R in guinea pig ileum assessed as inhibition of histamine-induced muscle contraction after 15 mins; assay type: functional, tissue-based; conditions: read-out: pA2 (converted)
[7] = target: T1, Histamine H4 receptor; test: Partial agonist activity at human H4R expressed in Sf9 cells co-expressing RGS19, Galphai2 and Gbeta1gamma2 assessed as stimulation of [35S]GTPgammaS binding; assay type: functional
[8] = target: T1, Histamine H4 receptor; test: Partial agonist activity at human H4R expressed in Sf9 cells co-expressing RGS19, Galphai2 and Gbeta1gamma2 assessed as stimulation of [35S]GTPgammaS binding relative to histamine; assay type: functional

Sequence of Histamine H1 receptor (Cavia porcellus, UniProt P31389) (P31389 whole entry): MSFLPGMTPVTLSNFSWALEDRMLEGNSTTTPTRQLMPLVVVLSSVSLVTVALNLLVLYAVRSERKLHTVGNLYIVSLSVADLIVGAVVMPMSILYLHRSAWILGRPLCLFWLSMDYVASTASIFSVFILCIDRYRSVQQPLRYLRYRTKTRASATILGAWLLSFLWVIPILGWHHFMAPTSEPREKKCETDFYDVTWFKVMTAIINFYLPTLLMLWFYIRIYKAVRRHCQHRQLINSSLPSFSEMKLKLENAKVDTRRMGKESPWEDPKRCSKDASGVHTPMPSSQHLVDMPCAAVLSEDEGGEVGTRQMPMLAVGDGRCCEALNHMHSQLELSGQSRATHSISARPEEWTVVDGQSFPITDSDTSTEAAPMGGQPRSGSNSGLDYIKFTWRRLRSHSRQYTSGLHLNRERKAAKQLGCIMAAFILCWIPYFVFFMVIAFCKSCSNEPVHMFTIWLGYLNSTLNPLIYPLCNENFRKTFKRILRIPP
Sequence of Histamine H1 receptor (Cavia porcellus) (P31389 whole entry): as above
Sequence of Histamine H1 receptor (Homo sapiens, UniProt P35367) (P35367 whole entry): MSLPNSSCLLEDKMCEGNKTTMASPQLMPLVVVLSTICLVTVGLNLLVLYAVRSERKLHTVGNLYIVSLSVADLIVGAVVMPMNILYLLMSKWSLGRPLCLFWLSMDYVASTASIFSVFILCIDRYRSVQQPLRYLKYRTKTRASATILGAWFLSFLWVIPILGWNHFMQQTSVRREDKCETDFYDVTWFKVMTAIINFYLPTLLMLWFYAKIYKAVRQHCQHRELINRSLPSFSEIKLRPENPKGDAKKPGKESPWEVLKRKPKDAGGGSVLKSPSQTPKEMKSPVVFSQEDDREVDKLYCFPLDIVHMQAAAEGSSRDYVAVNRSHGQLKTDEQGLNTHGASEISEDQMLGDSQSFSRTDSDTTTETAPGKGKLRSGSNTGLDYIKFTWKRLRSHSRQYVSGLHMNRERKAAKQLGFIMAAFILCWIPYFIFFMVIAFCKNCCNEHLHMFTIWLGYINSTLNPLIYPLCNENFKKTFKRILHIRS

| SMILES | EC50 [1] | Emax [2] | Ki [3] | Ki [4] | inhibition [5] | Kb [6] | EC50 [7] | Emax [8] |
| --- | --- | --- | --- | --- | --- | --- | --- | --- |
| O=C(c1cc2ccccc2[nH]1)N1CCN(CCOC(c2ccccc2)c2ccccc2)CC1 | – | – | 224 nM | 17800 nM | inactive | – | – | – |
| O=C(c1cc2ccccc2[nH]1)N1CCN(CCN2CCC(Nc3nc4ccccc4n3Cc3ccc(F)cc3)CC2)CC1 | – | – | 5.5 nM | 10500 nM | – | – | – | – |
| COc1ccc(CN(CCN(C)CCN2CCN(C(=O)c3cc4cc(Cl)ccc4[nH]3)CC2)c2ccccn2)cc1 | – | – | 100 nM | 6760 nM | inactive | 7.59 nM | – | – |
| CN1CCN(C(=O)c2nc3ccccc3[nH]2)CC1 | – | – | – | 288 nM | – | – | – | – |
| COc1ccc(CCN2CCC(Nc3nc4ccccc4n3Cc3ccc(F)cc3)CC2)cc1 [ASTEMIZOLE] | – | – | – | 7940 nM | – | – | – | – |

The next lines start with the values.

| EC50 [1] | Emax [2] | Ki [3] | Ki [4] | inhibition [5] | Kb [6] | EC50 [7] | Emax [8] | SMILES |
| --- | --- | --- | --- | --- | --- | --- | --- | --- |
| > 100000 nM | < -1% | 7.08 nM | 8910 nM | inactive | 4.9 nM | – | – | COc1ccc(CN(CCN(C)CCN2CCN(C(=O)c3cc4ccccc4[nH]3)CC2)c2ccccn2)cc1 |
| – | – | 603 nM | 22400 nM | inactive | 7.24 nM | – | – | COc1ccc(CN(CCN2CCN(C(=O)c3nc4ccccc4[nH]3)CC2)c2ccccn2)cc1 |
| – | – | 457 nM | 27500 nM | inactive | 8.51 nM | – | – | COc1ccc(CN(CCN[C@H]2CCN(C(=O)c3cc4ccccc4[nH]3)C2)c2ccccn2)cc1 |
| – | – | 170 nM | 5890 nM | inactive | 10.7 nM | 105000 nM | 88% | COc1ccc(CN(CCN2CCN(C(=O)c3cc4ccccc4[nH]3)CC2)c2ccccn2)cc1 |
| – | – | 776 nM | 15800 nM | inactive | 20.4 nM | – | – | COc1ccc(CN(CCN2CCN(C(=O)c3cc4cc(Cl)ccc4[nH]3)CC2)c2ccccn2)cc1 |
| – | – | 214 nM | 14100 nM | inactive | 12.6 nM | – | – | COc1ccc(CN(CCN(C)CC(C)Nc2ccc3[nH]c(C(=O)N4CCN(C)CC4)cc3c2)c2ccccn2)cc1 (racemic) |
